In series [1] the test system is collagen-induced arthritis (CIA) rats. In words: Therapeutic efficacy in collagen-induced arthritis. In kind it is in vivo, female Lewis rats. The note with it: 10 mg/kg intragastrically daily. Summed up:
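Female Lewis rats (150 ± 10 g, 6 weeks) given bovine type II collagen in complete Freund's adjuvant (400 μg collagen s.c.), reboosted day 7 with incomplete adjuvant. Test compound in 0.5% CMC, 10 mg/kg intragastric daily for 21 days; n = 7 per group, untreated CIA and healthy rats as controls. Every 3 days, two researchers record weight, ankle diameter and arthritis index (each paw 0–4, maximum 16).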

For series [2] the test system is unchanged. In words: Histological evaluation of ankle joints of CIA rats. The class given is in vivo, female Lewis rats. Conditions: 10 mg/kg intragastrically daily, 21 days. The essentials: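 CIA was induced in female Lewis rats (150 ± 10 g, 6 weeks) by s.c. injection of bovine type II collagen emulsified in complete Freund's adjuvant (400 μg collagen), then boosted 7 days later with collagen in incomplete adjuvant. Oral test compound was given in 0.5% CMC for 21 days (n = 7). Right ankles were fixed, decalcified, paraffin-embedded, and stained with H&E and safranin O–fast green. Sections were given a Mankin score (5 grades) over multiple fields. Groups were compared by Mann–Whitney U or ANOVA.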

In series [3] the test system is RA-FLS. Put plainly: Transwell migration assay. The class given is cell-based, human. The note with it: 320 μg/mL, 48 hrs. The essentials: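 RA-FLS (3×10³ cells/100 μL) in serum-free medium were placed in the upper chamber of 8-μm transwells with test compound (40–320 μg/mL). The lower chamber held 10% FBS as chemoattractant. After 48 h at 37°C, non-migrated cells were swabbed off. Underside cells were fixed in 4% paraformaldehyde for 30 min at room temperature, stained with 0.1% crystal violet, and counted in 5 random fields; three independent experiments.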

Series [4] is described as follows: In vitro drug release / dissolution in PBS buffer. The note with it: PBS 150 mM, pH 7.4, 37°C, 72 hrs. In kind it is physicochemical. Summed up:
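Release was by dialysis (3500 MWCO bag) into 20 mL PBS. Test powder (1.0 mg) was dispersed in 5 mL PBS at 37°C, or loaded hydrogel (250 μL) was placed in the bag. At set times 3 mL of outer buffer was withdrawn and replaced with fresh buffer. IGUR was quantified by UV absorbance at 309 nm.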

Series [5] deals with IL-6. In words: ELISA of IL-6 in serum and synovial homogenate supernatant of CIA rats. In kind it is in vivo, female Lewis rats. Conditions: 10 mg/kg intragastrically daily, 21 days. The essentials: (§1)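 Female Lewis rats; CIA from bovine type II collagen in complete Freund's adjuvant (400 μg collagen s.c.), boosted day 7 with incomplete adjuvant. Test compound in 0.5% CMC, 10 mg/kg intragastric daily, 21 days; n = 7, untreated CIA and healthy controls. Serum from canthus blood (300 × g, 10 min) and synovial homogenate supernatant (PBS, protease inhibitors) assayed by high-sensitivity ELISA; mean ± SD.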
For orientation: ELISA stands for enzyme-linked immunosorbent assay.

The conditions of series [6]: cited from earlier work.
Series [7] deals with TNF-α. Put plainly: ELISA of TNF-α in serum and synovial homogenate supernatant of CIA rats. In kind it is in vivo, female Lewis rats. Conditions: 10 mg/kg intragastrically daily, 21 days. The essentials: as §1
Series [8] deals with IL-1β. Put plainly: ELISA of IL-1β in serum and synovial homogenate supernatant of CIA rats. The class given is in vivo, female Lewis rats. Conditions: 10 mg/kg intragastrically daily, 21 days. The essentials: as §1
A short description of series [9]: In vivo pharmacokinetics, plasma concentration by HPLC. On the set-up: species or system female Lewis rats. The note with it: female, Lewis, rat, po, 10 mg/kg. Summed up:
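Healthy female Lewis rats (150 ± 10 g, 6 weeks) received a single oral 10 mg/kg dose of test compound suspended in 0.5% sodium CMC in water. Heparinized blood was drawn at 10 and 30 min and at 1, 2, 3, 4, 6, 8, 12, 18 and 24 h. Plasma drug was measured by HPLC, and parameters were calculated from the concentration–time curve.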

The subject of series [10] is RA-FLS. Put plainly: Matrigel transwell invasion assay. Conditions: 320 μg/mL, 48 hrs. In kind it is cell-based, human. Summed up:
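Transwell inserts were coated with Matrigel diluted in cold serum-free medium (medium:Matrigel 5:1) and incubated overnight. RA-FLS (3×10³ cells/100 μL) in serum-free medium plus test compound (40–320 μg/mL) were placed above 10% FBS for 48 h at 37°C. Invaded cells were fixed in 4% paraformaldehyde, stained with crystal violet, and counted in 5 random fields; three independent replicates.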

Series [11] deals with RA-FLS. Put plainly: MTS cell proliferation assay. In kind it is cell-based, human. Conditions: 48 hr. The essentials: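 Primary RA-FLS were grown from explants of patients' synovial tissue in DMEM/20% FBS and used at passages 3–6. Cells were seeded at 3×10³ cells/100 μL and allowed to adhere overnight. They were exposed for 48 h to test compound at 40, 80, 160 or 320 μg/mL in 10% FBS high-glucose DMEM, alongside medium, PBS or blank-gel controls. After MTS for 2 h, absorbance was read at 490 nm, with six replicate wells per group.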
Background: Tetrazolium dyes change colour on reduction, which living cells bring about.

The values that follow come from publication PMC6847989 (International Journal of Nanomedicine, 2019).

Broadly, the AUC(0-t) is exposure summed from dosing to a finite time, without extrapolation to infinity. A low value points to less exposure. Broadly, the Cmax is the maximum level reached in the sampled fluid or tissue. As usually defined, the half-life is how long it takes for the measured level to halve. Read a low half-life as rapid decline.

For the compound `CS(=O)(=O)Nc1cc2occ(NC=O)c(=O)c2cc1Oc1ccccc1` [raw IGUR, Iguratimod], in [1] (13th day of administration), the “body weight vs CIA group” value is “significantly higher than in the CIA group”. Moreover, the “AI scores vs CIA group” value in series [1] (16th day of administration) is “significantly lower than in the CIA group”. In addition, the “H&E histology of ankle joints vs CIA group” value in series [2] was “less infiltration of inflammatory cells in the synovial tissue and no obvious bone erosion”. For the same compound, in series [2] (P < 0.05), the “Mankin's score vs CIA group” value is given as “significantly lower” and the “synovitis score vs CIA group” value was “significantly lower”. For the same compound, the “area of ankle cartilage vs CIA group” value in [2] (saffron O-fixing green staining, Image J, P < 0.05) is given as “increased significantly”. In series [3], the “relative cell migration ratio” value turned out to be 44.69 ± 1.58%. In addition, the “dissolution rate (dissolved/released IGUR)” value in series [4] stood at 28.65%. Also, the “serum level of IL-6 vs CIA group” value in series [5] is listed as “significantly lower than those in the CIA group”. Besides, the “solubility in aqueous solvents” value in series [6] was “practically insoluble”. Moreover, in series [7], the “serum level of TNF-α vs CIA group” value was “significantly lower than those in the CIA group”. For the same compound, the “serum level of IL-1β vs CIA group” value in [8] is given as “significantly lower than those in the CIA group”. In addition, in series [9], the AUC(0-t) was 111 µg·h/mL, the Cmax was found to be 12700 ng/mL and the half-life is 222 min. Besides, in [10], the “relative cell invasion ratio” value came out at 44.59 ± 2.24%. Besides, the “relative cell proliferation ratio” value in [11] (160 μg/mL) was 83.72 ± 1.41%. Besides, the “relative cell proliferation ratio” value in series [11] (320 μg/mL) came out at 80.73 ± 2.14%.
